Source: ChEMBL document CHEMBL2203206, “Hesperetin: an inhibitor of the transforming growth factor-β (TGF-β) signaling pathway” (Eur J Med Chem, 2012)
Active and inactive are the calls of the source. The calls are words filed in the database; no cut-off is given here.

Tests used:
HeLa [1] = experiment: Antagonist activity at human TGF-beta receptor in HeLa cells assessed as reduction in TGF-beta1-induced p21 expression at 100 uM after 24 hrs by Western blot analysis; format: functional, cell-based
Method in brief: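 Starved HeLa cells exposed to vehicle (0.1% DMSO) or 100 μM compound for 24 h, with or without TGF-β1. Lysates were denatured at 95°C and separated on 7.5% SDS gels. PVDF blots were probed with anti-p21 (1:1000) and read by enhanced chemiluminescence.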

HeLa [2] = experiment: Antagonist activity at human TGF-beta receptor in HeLa cells assessed as suppression of nuclear translocation of Smad3 at 100 uM after 1 hr by immunofluorescence imaging; format: functional, cell-based
Method in brief: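 HeLa cells were grown 24 h, then serum-starved 24 h and treated 1 h with 0.1% DMSO or 100 μM compound, ± TGF-β1. Cells were fixed in 4% paraformaldehyde, permeabilized with 0.1% Triton X-100 and blocked with 1% BSA/PBST. Staining used anti-Smad3 (1:200, overnight) and Alexa 488 secondary (1:500), imaged by confocal microscopy.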

[3] = biological target: TGF-beta receptor type-2 (Homo sapiens) (UniProt P37173); experiment: Displacement of biotinylated TGF-beta1 from human TGF-beta type 2 receptor at 100 uM after 1 hr by avidin-FITC-based flow cytometry
Sequence of TGF-beta receptor type-2 (Homo sapiens) (P37173 whole entry): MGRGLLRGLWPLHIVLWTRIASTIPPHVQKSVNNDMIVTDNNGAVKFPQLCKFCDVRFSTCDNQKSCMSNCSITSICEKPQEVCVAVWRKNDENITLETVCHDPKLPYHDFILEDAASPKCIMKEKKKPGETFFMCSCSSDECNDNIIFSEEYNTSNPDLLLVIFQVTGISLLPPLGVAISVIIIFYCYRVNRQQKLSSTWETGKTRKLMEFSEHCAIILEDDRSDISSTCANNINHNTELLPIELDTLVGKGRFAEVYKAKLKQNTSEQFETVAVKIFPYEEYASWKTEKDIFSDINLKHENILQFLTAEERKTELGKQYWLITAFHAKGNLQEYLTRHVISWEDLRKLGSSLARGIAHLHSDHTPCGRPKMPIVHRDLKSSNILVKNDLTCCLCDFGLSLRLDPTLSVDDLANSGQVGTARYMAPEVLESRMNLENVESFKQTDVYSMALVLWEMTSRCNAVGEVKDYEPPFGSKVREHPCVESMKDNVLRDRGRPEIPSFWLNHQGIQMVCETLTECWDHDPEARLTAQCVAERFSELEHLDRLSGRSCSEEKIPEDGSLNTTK
Method in brief: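 HeLa cells were incubated 1 h with 0.1% DMSO or 100 μM compound in the presence of biotinylated TGF-β1. Bound ligand was detected with avidin-FITC and fluorescence intensity read by flow cytometry.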

HeLa [4] = experiment: Antimigratory activity against human HeLa cells assessed as inhibition of TGF-beta1-induced cell migration at 100 uM after 24 hrs by scratch motility assay; format: functional, cell-based
Method in brief: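 Confluent HeLa monolayers (1 × 10^6 cells/well), starved 24 h, were scratched with a pipette tip and washed. They then received 0.1% DMSO or 100 μM compound ± TGF-β1 for 24 h. Cells in five random fields of the scratch were counted and averaged per field.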

HeLa [5] = experiment: Cytotoxicity against human HeLa cells at 1 to 200 uM after 24 hrs by MTS proliferation assay; format: cell-based
Method in brief: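 HeLa cells were seeded at 1 × 10^4 per well in complete medium for 24 h. They were then exposed to vehicle (0.1% DMSO) or 0–200 μM compound for 24 h. Proliferation was read with a CellTiter 96 Aqueous non-radioactive (MTS-type) assay.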

HeLa [6] = experiment: Antagonist activity at human TGF-beta receptor in HeLa cells assessed as reduction in TGF-beta1-induced Smad3 phosphorylation at 100 uM after 1 hr by Western blot analysis; format: functional, cell-based
Method in brief: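 Starved HeLa cells given 0.1% DMSO vehicle or 100 μM compound for 1 h, with or without TGF-β1. Lysates in Laemmli buffer were denatured 10 min at 95°C and run on 7.5% SDS gels, then transferred to PVDF. Blots were probed with p-Smad3 and Smad3 antibodies (1:1000) and detected by ECL.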

[7] = biological target: TGF-beta receptor type-2 (Homo sapiens) (UniProt P37173); experiment: Inhibition of TGF-beta1 induced TGF-beta type 2 receptor dimerization in human HeLa cells assessed as receptor dimers by bleaching-step counting assay (reference value: 39.9 +/- 2.5%); format: cell-based; parameters: scale not given: the % may be the effect or the level left
HeLa [8] = experiment: Antimigratory activity against human HeLa cells assessed as inhibition of TGF-beta1-induced cell invasion across collagen matrix at 100 uM after 24 hr by collagen-based cell Invasion assay
[9] = biological target: TGF-beta receptor type-2 (Homo sapiens) (UniProt P37173); experiment: Inhibition of TGF-beta1 induced TGF-beta type 2 receptor dimerization in human HeLa cells at 100 uM after 1 hr by single-molecule fluorescence microscopy; format: cell-based
Method in brief: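 HeLa cells were transfected for 4 h with TβRII-GFP plasmid (0.2 μg/mL) to give low expression. They were given 0.1% DMSO or 100 μM compound for 1 h, then 15 min with 10 ng/mL TGF-β1 where stimulated. Live-cell TIRF imaging used 488-nm excitation at 10 Hz for 200 frames. Spot intensities were fitted with Gaussians to give monomer/dimer fractions; purified GFP served as monomer reference.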

COc1ccc([C@@H]2CC(=O)c3c(O)cc(O)cc3O2)cc1O [HESPERETIN]
inhibition (HeLa [1]): Active | inhibition (HeLa [2]): Active | Activity [3]: Active | inhibition (HeLa [4]): Active | Activity (HeLa [5]): Non-toxic | inhibition (HeLa [6]): Active | Activity [7]: 19.5% | inhibition (HeLa [8]): Active | inhibition [9]: 19.9%
